Measurements taken from ChEMBL document CHEMBL2417509, “Synthesis and biological evaluation of prodigiosene conjugates of porphyrin, estrone and 4-hydroxytamoxifen” (2013).

What was measured:
Assay type in all cases: functional
SN12C = experiment: Cytotoxicity against human SN12C cells after 2 days by sulforhodamine B assay; conditions: 48 h
Procedure, shortened: (§1)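 NCI60 multi-dose screen, 59 human tumour lines available. Cells exposed to compound across a 5-log mol/L concentration range for 2 days, then fixed and stained with sulphorhodamine B, optical density read. Growth inhibition calculated against time-zero control and untreated cells. GI50 derived from the dose series, average of two replicates.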

BT-549 = experiment: Cytotoxicity against human BT549 cells after 2 days by sulforhodamine B assay; conditions: BT-549, 48 h; procedure, shortened: as §1
OVCAR-8 = experiment: Cytotoxicity against human OVCAR8 cells after 2 days by sulforhodamine B assay; conditions: OVCAR-8, 48 h; procedure, shortened: as §1
HCT-15 = experiment: Cytotoxicity against human HCT15 cells after 2 days by sulforhodamine B assay; conditions: HCT-15, 48 h; procedure, shortened: as §1
M14 = experiment: Cytotoxicity against human M14 cells after 2 days by sulforhodamine B assay; conditions: M14, 48 h; procedure, shortened: as §1
HCT-116 = experiment: Cytotoxicity against human HCT116 cells after 2 days by sulforhodamine B assay; conditions: HCT-116, 48 h; procedure, shortened: as §1
HOP-62 = experiment: Cytotoxicity against human HOP62 cells after 2 days by sulforhodamine B assay; conditions: HOP-62, 48 h; procedure, shortened: as §1
MCF7 = experiment: Cytotoxicity against human MCF7 cells after 2 days by sulforhodamine B assay; conditions: MCF7, 48 h; procedure, shortened: as §1
SR = experiment: Cytotoxicity against human SR cells after 2 days by sulforhodamine B assay; conditions: 48 h
Procedure, shortened: (§2)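 NCI DTP NCI60 multi-dose screen (59 human tumour lines available). Cells exposed to compound over a 5-log mol/L concentration range for 2 days, then fixed and stained with sulphorhodamine B, with optical density read. Growth inhibition calculated relative to time-zero cells and untreated cells, giving GI50 (half-maximal growth inhibition concentration). Average of two replicates.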

MDA-MB-435 = experiment: Cytotoxicity against human MDA-MB-435 cells after 2 days by sulforhodamine B assay; conditions: MDA-MB-435, 48 h; procedure, shortened: as §1
SF-295 = experiment: Cytotoxicity against human SF295 cells after 2 days by sulforhodamine B assay; conditions: SF-295, 48 h; procedure, shortened: as §1
UACC-257 = experiment: Cytotoxicity against human UACC257 cells after 2 days by sulforhodamine B assay; conditions: UACC-257, 48 h; procedure, shortened: as §2
SK-OV-3 = experiment: Cytotoxicity against human SKOV3 cells after 2 days by sulforhodamine B assay; conditions: SK-OV-3, 48 h; procedure, shortened: as §1
HL-60(TB) = experiment: Cytotoxicity against human HL-60(TB) cells after 2 days by sulforhodamine B assay; conditions: HL-60, 48 h
Procedure, shortened: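 NCI60 multi-dose screen: cells exposed to compound over a 5-log mol/L concentration range for 2 days, then fixed and stained with sulphorhodamine B and optical density read. Growth inhibition calculated relative to time-zero control and untreated cells; GI50 reported as average of two replicates.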

CCRF-CEM = experiment: Cytotoxicity against human CCRF-CEM cells after 2 days by sulforhodamine B assay; conditions: 48 h; procedure, shortened: as §1
NCI-H23 = experiment: Cytotoxicity against human NCI-H23 cells after 2 days by sulforhodamine B assay; conditions: NCI-H23, 48 h; procedure, shortened: as §1
UO-31 = experiment: Cytotoxicity against human UO31 cells after 2 days by sulforhodamine B assay; conditions: UO-31, 48 h; procedure, shortened: as §2
SK-MEL-28 = experiment: Cytotoxicity against human SK-MEL-28 cells after 2 days by sulforhodamine B assay; conditions: SK-MEL-28, 48 h; procedure, shortened: as §1
OVCAR-3 = experiment: Cytotoxicity against human OVCAR3 cells after 2 days by sulforhodamine B assay; conditions: OVCAR-3, 48 h; procedure, shortened: as §1
NCI-H226 = experiment: Cytotoxicity against human NCI-H226 cells after 2 days by sulforhodamine B assay; conditions: NCI-H226, 48 h; procedure, shortened: as §1
KM12 = experiment: Cytotoxicity against human KM12 cells after 2 days by sulforhodamine B assay; conditions: KM12, 48 h; procedure, shortened: as §1
NCI-H322M = experiment: Cytotoxicity against human NCI-H322M cells after 2 days by sulforhodamine B assay; conditions: 48 h; procedure, shortened: as §1
OVCAR-4 = experiment: Cytotoxicity against human OVCAR4 cells after 2 days by sulforhodamine B assay; conditions: OVCAR-4, 48 h; procedure, shortened: as §1
SK-MEL-2 = experiment: Cytotoxicity against human SK-MEL-2 cells after 2 days by sulforhodamine B assay; conditions: SK-MEL-2, 48 h; procedure, shortened: as §1
OVCAR-5 = experiment: Cytotoxicity against human OVCAR5 cells after 2 days by sulforhodamine B assay; conditions: OVCAR-5, 48 h; procedure, shortened: as §1
LOX IMVI = experiment: Cytotoxicity against human LOXIMVI cells after 2 days by sulforhodamine B assay; conditions: 48 h; procedure, shortened: as §1
UACC-62 = experiment: Cytotoxicity against human UACC62 cells after 2 days by sulforhodamine B assay; conditions: UACC-62, 48 h; procedure, shortened: as §2
K562 = experiment: Cytotoxicity against human K562 cells after 2 days by sulforhodamine B assay; conditions: K562, 48 h; procedure, shortened: as §1
SK-MEL-5 = experiment: Cytotoxicity against human SK-MEL-5 cells after 2 days by sulforhodamine B assay; conditions: SK-MEL-5, 48 h; procedure, shortened: as §1
NCI-H460 = experiment: Cytotoxicity against human NCI-H460 cells after 2 days by sulforhodamine B assay; conditions: NCI-H460, 48 h; procedure, shortened: as §1
[1] = read-out: LC50 (the source's name)

`COc1cc(-c2ccc[nH]2)[nH]c1/C=C1\N=C(C)C(C(=O)CCC(=O)Oc2ccc3c(c2)CC[C@@H]2[C@@H]3CC[C@]3(C)C(=O)CC[C@@H]23)=C1C` was tested. Which GI50 (SN12C) did it give?
Its GI50 is 5.21 µM.

And the TGI (SN12C)?
Its TGI is over 100 µM.

What about the CC50 (SN12C; [1]) of the same compound?
The CC50 was over 100 µM.

And the GI50 (BT-549)?
Its GI50 is 15.6 µM.

And the LC50 (concentration killing 50% of cells present at time zero) (BT-549)?
Its LC50 (concentration killing 50% of cells present at time zero) is over 100 µM.

And the TGI (BT-549)?
Its TGI is over 100 µM.

And the GI50 (OVCAR-8)?
The GI50 was 8.36 µM.

And the LC50 (OVCAR-8)?
The LC50 was over 100 µM.

And the TGI (OVCAR-8)?
The TGI was over 100 µM.

What about the GI50 (HCT-15) of the same compound?
Its GI50 is 2.6 µM.

What about the LC50 (HCT-15) of the same compound?
The LC50 was over 100 µM.

What about the TGI (HCT-15) of the same compound?
Its TGI is over 100 µM.

What about the GI50 (M14) of the same compound?
The GI50 was 12.4 µM.

And the TGI (M14)?
Its TGI is 33.4 µM.

And the CC50 (M14; [1])?
The CC50 was 91.2 µM.

What about the GI50 (HCT-116) of the same compound?
Its GI50 is 0.8 µM.

What about the LC50 (concentration killing 50% of cells vs time zero) (HCT-116) of the same compound?
Its LC50 (concentration killing 50% of cells vs time zero) is over 100 µM.

What about the TGI (HCT-116) of the same compound?
Its TGI is over 100 µM.

And the GI50 (HOP-62)?
Its GI50 is 18.3 µM.

And the TGI (HOP-62)?
Its TGI is 65.9 µM.

What about the CC50 (HOP-62; [1]) of the same compound?
Its CC50 is over 100 µM.

What about the GI50 (MCF7) of the same compound?
The GI50 was 1.91 µM.

And the LC50 (concentration giving 50% net cell kill) (MCF7)?
Its LC50 (concentration giving 50% net cell kill) is over 100 µM.

What about the TGI (MCF7) of the same compound?
The TGI was over 100 µM.

What about the GI50 (SR) of the same compound?
Its GI50 is 0.72 µM.

And the LC50 (concentration giving 50% net cell kill) (SR)?
Its LC50 (concentration giving 50% net cell kill) is over 100 µM.

And the TGI (SR)?
The TGI was over 100 µM.

And the GI50 (MDA-MB-435)?
Its GI50 is 7.68 µM.

What about the TGI (MDA-MB-435) of the same compound?
Its TGI is over 100 µM.

What about the CC50 (MDA-MB-435; [1]) of the same compound?
The CC50 was over 100 µM.

And the GI50 (SF-295)?
Its GI50 is 21.4 µM.

And the LC50 (SF-295)?
Its LC50 is over 100 µM.

And the TGI (SF-295)?
The TGI was 85.4 µM.

And the GI50 (UACC-257)?
The GI50 was 97.6 µM.

And the TGI (UACC-257)?
Its TGI is over 100 µM.

And the CC50 (UACC-257; [1])?
Its CC50 is over 100 µM.

And the GI50 (SK-OV-3)?
Its GI50 is over 100 µM.

And the LC50 (concentration killing 50% of starting cells) (SK-OV-3)?
The LC50 (concentration killing 50% of starting cells) was over 100 µM.

And the TGI (SK-OV-3)?
The TGI was over 100 µM.

What about the GI50 (HL-60(TB)) of the same compound?
The GI50 was 55.8 µM.

And the TGI (HL-60(TB))?
Its TGI is over 100 µM.

What about the CC50 (HL-60(TB); [1]) of the same compound?
The CC50 was over 100 µM.

And the GI50 (CCRF-CEM)?
Its GI50 is 0.54 µM.

And the TGI (CCRF-CEM)?
Its TGI is over 100 µM.

What about the CC50 (CCRF-CEM; [1]) of the same compound?
Its CC50 is over 100 µM.

What about the GI50 (NCI-H23) of the same compound?
Its GI50 is 9.8 µM.

And the LC50 (concentration killing 50% of cells) (NCI-H23)?
The LC50 (concentration killing 50% of cells) was over 100 µM.

And the TGI (NCI-H23)?
The TGI was over 100 µM.

What about the GI50 (UO-31) of the same compound?
Its GI50 is 4.15 µM.

And the LC50 (UO-31)?
Its LC50 is over 100 µM.

And the TGI (UO-31)?
The TGI was 31 µM.

What about the GI50 (SK-MEL-28) of the same compound?
Its GI50 is 75 µM.

And the LC50 (SK-MEL-28)?
The LC50 was over 100 µM.

And the TGI (SK-MEL-28)?
Its TGI is over 100 µM.

And the GI50 (OVCAR-3)?
The GI50 was 17.6 µM.

What about the LC50 (OVCAR-3) of the same compound?
Its LC50 is over 100 µM.

And the TGI (OVCAR-3)?
The TGI was over 100 µM.

What about the GI50 (NCI-H226) of the same compound?
The GI50 was 11.1 µM.

And the LC50 (NCI-H226)?
Its LC50 is over 100 µM.

What about the TGI (NCI-H226) of the same compound?
The TGI was over 100 µM.

And the GI50 (KM12)?
The GI50 was 6.25 µM.

What about the LC50 (KM12) of the same compound?
Its LC50 is over 100 µM.

And the TGI (KM12)?
The TGI was over 100 µM.

What about the GI50 (NCI-H322M) of the same compound?
Its GI50 is 32.6 µM.

And the LC50 (concentration killing 50% of cells) (NCI-H322M)?
The LC50 (concentration killing 50% of cells) was over 100 µM.

And the TGI (NCI-H322M)?
Its TGI is over 100 µM.

And the GI50 (OVCAR-4)?
The GI50 was 20.9 µM.

And the LC50 (concentration killing 50% of cells) (OVCAR-4)?
Its LC50 (concentration killing 50% of cells) is over 100 µM.

What about the TGI (OVCAR-4) of the same compound?
Its TGI is over 100 µM.

And the GI50 (SK-MEL-2)?
The GI50 was 15.6 µM.

And the LC50 (SK-MEL-2)?
Its LC50 is over 100 µM.

What about the TGI (SK-MEL-2) of the same compound?
The TGI was 58.8 µM.

And the GI50 (OVCAR-5)?
The GI50 was 9.64 µM.

And the LC50 (OVCAR-5)?
The LC50 was over 100 µM.

And the TGI (OVCAR-5)?
The TGI was over 100 µM.

And the GI50 (LOX IMVI)?
Its GI50 is 1.17 µM.

And the LC50 (LOX IMVI)?
The LC50 was 21.2 µM.

And the TGI (LOX IMVI)?
The TGI was 3.56 µM.

And the GI50 (UACC-62)?
The GI50 was 3.71 µM.

And the TGI (UACC-62)?
Its TGI is 17.6 µM.

And the CC50 (UACC-62; [1])?
Its CC50 is 65.1 µM.

What about the GI50 (K562) of the same compound?
Its GI50 is 4.23 µM.

What about the LC50 (concentration killing 50% of cells) (K562) of the same compound?
Its LC50 (concentration killing 50% of cells) is over 100 µM.

And the TGI (K562)?
The TGI was over 100 µM.

And the GI50 (SK-MEL-5)?
Its GI50 is 3.5 µM.

What about the LC50 (concentration killing 50% of cells) (SK-MEL-5) of the same compound?
Its LC50 (concentration killing 50% of cells) is 68.8 µM.

What about the TGI (SK-MEL-5) of the same compound?
Its TGI is 19.6 µM.

And the GI50 (NCI-H460)?
Its GI50 is 3.09 µM.

What about the LC50 (NCI-H460) of the same compound?
The LC50 was over 100 µM.

What about the TGI (NCI-H460) of the same compound?
Its TGI is over 100 µM.
